Entries after “also recorded” stand apart in the source; their conditions may differ. Where two headings read alike, the source gives them in different places. Ends that are not written are not given here.
Key:
Ad3 = assay: Direct viral time kill assay, Ad3; assay type: cell-based, adenovirus; conditions: Ad3, 500 μg/ml peptide, 4 hours; ANOVA p = 0.008
Outline: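 Ad3 reference strain grown in A549 cells. Peptide stock in sterile water, diluted in tryptone-saline (pH 5.5). Final mix: 500 μg/ml peptide with ~10⁴ PFU/ml virus, or tryptone-saline control, at 37°C. At 1 and 4 h, aliquots diluted in ice-cold medium with 10% FBS, then plated on A549 monolayers (37°C, 5% CO₂). After 8-9 days, gentian violet-stained plaques counted as PFU/ml. Log₁₀ titers by ANOVA/Fisher; 7 repeats.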

Ad5 [1] = assay: Direct viral time kill assay, Ad5; assay type: cell-based, adenovirus; conditions: Ad5, 500 μg/ml peptide; for inhibition of Ad5 vs tryptone-saline control (in words): 4 hours, ANOVA p < 0.001
Outline: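 Ad5 clinical isolate grown in A549 cells. Peptide stock in sterile water, diluted in tryptone-saline (pH 5.5); mixed with virus to 500 μg/ml final, ~10⁴ PFU/ml; 37°C water bath. Aliquot at 1 h quenched in ice-cold medium with 10% FBS, diluted, plated on A549 monolayers (37°C, 5% CO₂). Gentian violet stain at 7 days, plaques counted, titer as PFU/ml; 7 repeats; log₁₀ ANOVA, Fisher comparisons.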

Ad5 [2] = assay: Increasing Concentration Direct Inhibition Assay, Ad5; assay type: cell-based, adenovirus
HSV-1 [3] = assay: Increasing Concentration Direct Inhibition Assay, HSV-1; assay type: cell-based, herpes simplex virus type 1
Outline: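 HSV-1 McKrae strain, grown in Vero cells. Virus incubated with test compound at a range of concentrations in tryptone-saline. Titers were determined by plaque assay. Each concentration has its own tryptone-saline control. Log reduction is the mean titer difference between treated virus and that control.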

Ad5 [4] = assay: TOTO-1 assay, Ad5 capsid integrity; design: species or system adenovirus; conditions: 5 hours at 37°C; for TOTO-1 fluorescence / Ad5 capsid integrity (in words): Ad5, peptide 10-500 μg/ml
HSV-1 [5] = assay: TOTO-1 assay, HSV-1 envelope/capsid integrity; design: species or system herpes simplex virus type 1; conditions: 5 hours at 37°C
Outline: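 HSV-1 McKrae grown in Vero cells. Test compound (2-500 μg/ml) incubated with or without virus (~5 × 10⁴ PFU/ml), 5 h, 37°C. Mixture added to 120 nM TOTO-1 in tryptone-saline pH 8.0; fluorescence read at 485/20 nm excitation, 516/20 nm emission. Signal = raw minus peptide- and virus-derived fluorescence; adenovirus DNA standards. Run in duplicate; repeated at least twice on different days.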

bacteria = conditions: cited from earlier work

Substance: NQGRHFCGGALIHARFVMTAASCFQ (cysteine pairing not given here) [Peptide A]
- inhibition of Ad3 vs tryptone-saline control (in words) (Ad3): statistically-significant reduction in viral titers
- inhibition of Ad5 at 1 hour (in words) (Ad5 [1]; 1 hour incubation, data not shown): significantly inhibited
- inhibition of Ad5 vs tryptone-saline control (in words) (Ad5 [1]): significantly greater inhibitory activity than the tryptone-saline control
- initial inhibitory concentration (Ad5 [2]; Ad5, 4 hours incubation): 50 µg/mL
- inhibitory effect (log reduction of viral titers) above 100 μg/ml (Ad5 [2]; Ad5, peptide above 100 μg/ml (up to 750 μg/ml), 4 hours incubation): ~2 log reductions
- initial inhibitory concentration (HSV-1 [3]; HSV-1, 4 hours incubation): 50 µg/mL
- inhibitory effect (log reduction of viral titers) above 100 μg/ml (HSV-1 [3]; HSV-1, peptide above 100 μg/ml (up to 750 μg/ml), 4 hours incubation): ~2 log reductions
- increase in TOTO-1 fluorescence (Ad5 [4]; Ad5, peptide 500 μg/ml, 120 nM TOTO-1): 65-85%
- TOTO-1 fluorescence / Ad5 capsid integrity (in words) (Ad5 [4]): dose-dependent increase in TOTO-1 fluorescence
- TOTO-1 fluorescence with HSV-1 between 10 and 100 μg/ml (in words) (HSV-1 [5]; HSV-1, peptide 10 to 100 μg/ml): no increase in fluorescence
- TOTO-1 fluorescence with HSV-1 from 100 to 500 μg/ml (in words) (HSV-1 [5]; HSV-1, peptide 100 to 500 μg/ml): increasing fluorescence

Substance: Asn-Gln-------------Gly-Arg-His-Phe-Cys-Gly-Gly-Ala-Leu-Ile-His-Ala-Arg-Phe-Val-Met-Thr-Ala-Ala-Ser-Ser-Phe-Gln [Peptide C]
- inhibition of Ad3 vs tryptone-saline control (in words) (Ad3): statistically-significant reduction in viral titers

Substance: IQSPAGQSRCGGFLVREDFVLTAAHCWG (cysteine pairing not given here) [Cathepsin G20-47 peptide, reference compound]
- TOTO-1 fluorescence / Ad5 capsid integrity (in words) (Ad5 [4]): minimal fluorescence; also recorded: no disruptive effect on Ad5 capsid integrity
- antibacterial activity (in words) (bacteria): negligible antibacterial activity

Substance: NQGRHFSGGALIHARFVMTAASCFQ [Peptide B]
- inhibition of Ad3 vs tryptone-saline control (in words) (Ad3): statistically-significant reduction in viral titers
- inhibition of Ad5 vs tryptone-saline control (in words) (Ad5 [1]): significantly greater inhibitory activity than the tryptone-saline control

Substance: Asn-Gln-------------Gly-Arg-His-Phe-Ser-Gly-Gly-Ala-Leu-Ile-His-Ala-Arg-Phe-Val-Met-Thr-Ala-Ala-Ser-Ser-Phe-Gln [Peptide D]
- inhibition of Ad3 vs tryptone-saline control (in words) (Ad3): statistically-significant reduction in viral titers
- antibacterial activity (in words) (bacteria; ref Previous studies): inactive

— PMC2749063 (Current eye research, 2009)
